The RNAGym collection of RNA variant scans (doi:10.1126/science.aae0568)
Variants at the floor of the assay were thinned out.

B1: tRNA (parent)
chain: GUUCCGUUGGCGUAAUGGUAACGCGUCUCCCUCCUAAGGAGAAGACUGCGGGUUCGAGUCCCGUACGGAACG

Variants of: B1
Experiment: yeast fitness relative to wild type (ratio to wild type); higher = fitter; tRNA-Arg(CCU), competitive growth, 37 C, YPD
Procedure, shortened: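 Variants of the tRNA-Arg(CCU) gene, chemically synthesised with a 3% per-site mutation rate at 69 sites, were placed at the native genomic locus in Saccharomyces cerevisiae. The pooled strains were competed in YPD at 37°C for 24 hours in six parallel replicates. Gene amplicons from the start population and from each end population were read by 100-nucleotide paired-end sequencing. Darwinian fitness relative to wild type came from changes in genotype frequencies; genotypes needed ≥ 100 starting reads, and estimates < 0.5 were set to 0.5.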

Point of comparison: A21C C27G U28A C29U C34U, yeast fitness 0.525. Against it:
- A20U U28G C30U U32G C34G — lower, ≤ 0.5
- A20U U28G U32G C34G — lower, 0.513
- A20U U28G U32G C34G C66U — lower, ≤ 0.5
- A20U U32A C66U — higher, 0.554
- A20U U32A G67C — higher, 0.543
- A20U U32C A43G — higher, 0.659
- A20U U32G U35A C62U A69C — lower, ≤ 0.5
- A20U U35A C46G C49U — lower, ≤ 0.5
- A20U U35C G44C — higher, 0.592
- A20U U47A A70C — higher, 0.536
- A20U U47A U53C — higher, 0.532
- A20U U47G — higher, 0.611
- A20U U54A — higher, 0.699
- A20U U54C G63U — lower, ≤ 0.5
- A20U U64G — higher, 0.725
- A21C A36C G56A — higher, 0.562
- A21C A36C U47A C62G — lower, ≤ 0.5
- A21C A36G G67C — lower, ≤ 0.5
- A21C A37C A69U — lower, ≤ 0.5
- A21C A37C C55A G58A — lower, 0.515
- A21C A37G C49A C60G C66A — lower, ≤ 0.5
- A21C A37U A42U C46G U47G — higher, 0.534
- A21C A40G — higher, 0.818
- A21C A40U — higher, 0.807
- A21C A42G A69C A70G — higher, 0.543
- A21C A42U G44C U53C — lower, ≤ 0.5
- A21C A42U G52A C60A A69G — lower, ≤ 0.5
- A21C A43G C60G A65G — lower, ≤ 0.5
- A21C A43G G58A — higher, 0.892
- A21C A43G G58C — lower, ≤ 0.5
- A21C A45C — higher, 0.73
- A21C A45C C49U — higher, 0.582
- A21C A45C C49U C55G G56C — lower, ≤ 0.5
- A21C A45C C62G A65C — higher, 0.574
- A21C A45G G63C C66U — lower, ≤ 0.5
- A21C A45U G52C — higher, 0.581
- A21C A57C — higher, 0.548
- A21C A57G — higher, 0.708
- A21C A57U C62U — lower, ≤ 0.5
- A21C A70C — higher, 0.798
- A21C C22A C29U C49G — lower, ≤ 0.5
- A21C C22A C60U — lower, ≤ 0.5
- A21C C22G — higher, 0.564
- A21C C22G A70C — lower, ≤ 0.5
- A21C C22G G38C — lower, 0.52
- A21C C22G G38C G51C — lower, ≤ 0.5
- A21C C22G U32A G56C — lower, ≤ 0.5
- A21C C22U — higher, 0.664
- A21C C22U C31U C33U — lower, ≤ 0.5
- A21C C22U C31U C33U C62A — higher, 0.61
- A21C C22U C31U C33U G48C — lower, ≤ 0.5
- A21C C22U G38C A40C — lower, ≤ 0.5
- A21C C24A A65C — lower, ≤ 0.5
- A21C C24A C49U — lower, ≤ 0.5
- A21C C24A G39A — lower, ≤ 0.5
- A21C C24G A37U C55U — lower, ≤ 0.5
- A21C C24G G68C — lower, ≤ 0.5
- A21C C24G U32A A42C A65U — higher, 0.543
- A21C C24U A37C G39A C49G A69C — lower, ≤ 0.5
- A21C C24U C46U C60U — lower, ≤ 0.5
- A21C C24U U32A C62G G63A — lower, ≤ 0.5
- A21C C24U U32A G41A C62G — lower, ≤ 0.5
- A21C C27A C33U — higher, 0.906
- A21C C27A C49G — higher, 0.54
- A21C C27A U28A A45G A69C — lower, ≤ 0.5
- A21C C27G — higher, 0.537
- A21C C27G G39C — lower, ≤ 0.5
- A21C C27G U28A C29U C34U C62U G63C — lower, ≤ 0.5
- A21C C27U — higher, 0.774
- A21C C27U A45C C49U — lower, ≤ 0.5
- A21C C27U A57G — higher, 0.79
- A21C C27U C33A A37C — higher, 0.554
- A21C C27U C33U — higher, 0.544
- A21C C27U C46G G48A C62G G68C — lower, ≤ 0.5
- A21C C27U C61G — higher, 0.534
- A21C C27U G58C C62G — lower, ≤ 0.5
- A21C C27U U47A — higher, 0.545
- A21C C29A G41A U54A — lower, ≤ 0.5
- A21C C29A G52A C55G A57C A69C — lower, ≤ 0.5
- A21C C29A G52C G68A — higher, 0.664
- A21C C29G G51A — higher, 0.529
- A21C C29U A43G C66U — lower, ≤ 0.5
- A21C C29U A45U — lower, 0.521
- A21C C29U A57C — higher, 0.558
- A21C C29U A57U C60U C62U C66U — higher, 0.564
- A21C C29U C31G A43U — higher, 0.612
- A21C C29U C31G A43U A65U — higher, 0.593
- A21C C30A C62U A70U — lower, ≤ 0.5
- A21C C30G C66A — higher, 0.572
- A21C C30G U54C C55G A70G — lower, ≤ 0.5
- A21C C30U A43U G48C — lower, ≤ 0.5
- A21C C30U A45G — lower, ≤ 0.5
- A21C C30U U32G U53C G67A — lower, ≤ 0.5
- A21C C31A — higher, 0.725
- A21C C31A C33G A45G G48A — higher, 0.579
- A21C C31A C33G A45G G48A A65U — lower, ≤ 0.5
- A21C C31A C46A U54C — lower, ≤ 0.5
- A21C C31G C62U A69G — lower, ≤ 0.5
- A21C C31U — higher, 0.733
- A21C C33G G39A — lower, ≤ 0.5
- A21C C33U C61A G68C — lower, ≤ 0.5
- A21C C34A — higher, 0.605
- A21C C34A A37G — lower, 0.513
- A21C C34A G38A A45U — higher, 0.546
- A21C C34G A36G C46A — higher, 0.586
- A21C C34G A36G C46A C66A A70G — lower, ≤ 0.5
- A21C C34U C49U — lower, ≤ 0.5
- A21C C34U C66U — lower, ≤ 0.5
- A21C C46G A65U — higher, 0.658
- A21C C46G C49G — higher, 0.655
- A21C C46U — higher, 0.909
- A21C C46U A65U — higher, 0.556
- A21C C46U A69C — higher, 0.668
- A21C C46U G67A — higher, 0.619
- A21C C49A A70G — higher, 0.626
- A21C C61A G68A — lower, 0.515
- A21C C61G — higher, 0.585
- A21C C61G C62G — lower, ≤ 0.5
- A21C C62A — higher, 0.788
- A21C C62G — higher, 0.723
- A21C C62G A65C — lower, ≤ 0.5
- A21C C62U — higher, 0.798
- A21C C62U C66U — higher, 0.533
- A21C C62U G68C — higher, 0.601
- A21C G23A C49A C60G G63A — lower, ≤ 0.5
- A21C G23A G52C A57C — lower, ≤ 0.5
- A21C G23A G58C A65U — lower, ≤ 0.5
- A21C G23U — higher, 0.714
- A21C G23U C62U A65G — lower, ≤ 0.5
- A21C G23U G48C — lower, ≤ 0.5
- A21C G25A C30A A37U C66A — lower, ≤ 0.5
- A21C G25C U26G — higher, 0.59
- A21C G25C U26G C62A — lower, ≤ 0.5
- A21C G44C — higher, 0.627
- A21C G44C G50A A57G G68C — lower, ≤ 0.5
- A21C G48C — higher, 0.788
- A21C G56A — higher, 0.946
- A21C G58C — higher, 0.84
- A21C G58C A65U — lower, 0.521
- A21C G58C C66U — lower, ≤ 0.5
- A21C G67C — higher, 0.654
- A21C G68A — higher, 0.799
- A21C G68C A69U — lower, ≤ 0.5
- A21C G68U — higher, 0.789
- A21C U26A A40U — higher, 0.534
- A21C U26A C31U — lower, ≤ 0.5
- A21C U26C A57U — lower, ≤ 0.5
- A21C U26G A65G A69C — lower, ≤ 0.5
- A21C U28A G50A — lower, ≤ 0.5
- A21C U28C A45G — higher, 0.603
- A21C U28G A43C G52C — lower, ≤ 0.5
- A21C U28G A43C G52C G67U — lower, ≤ 0.5
- A21C U28G C33U C34U A43U G50A A69C — lower, ≤ 0.5
- A21C U32A U35C — lower, ≤ 0.5
- A21C U32C — higher, 0.864
- A21C U32C C34A — lower, ≤ 0.5
- A21C U47A G52C — higher, 0.662
- A21C U47C A65C — lower, ≤ 0.5
- A21C U59A A65U — lower, ≤ 0.5
- A21C U59C — higher, 0.777
- A21G A36G A40C A42C — lower, ≤ 0.5
- A21G A36G A65C — higher, 0.664
- A21G A36G C60U — higher, 0.531
- A21G A36G G38C C49U — lower, ≤ 0.5
- A21G A36U — higher, 0.583
- A21G A36U U53A — higher, 0.58
